Data on 13 compounds can be found in ChEMBL document CHEMBL2040825, “Synthesis and cytotoxicity of 3,4-disubstituted-5-(3,4,5-trimethoxyphenyl)-4H-1,2,4-triazoles and novel 5,6-dihydro-[1,2,4]triazolo[3,4-b][1,3,4]thiadiazole derivatives bearing 3,4,5-trimethoxyphenyl moiety” (Bioorg Med Chem Lett, 2012).

pIC50: −log10 of the molar value. Bounds are passed on as bounds.

What all share (format): functional, cell-based
For one assay, the system named is HT-29. Nature of the assay: Cytotoxicity against human HT-29 cells after 48 hrs by MTT assay. Conditions: HT-29, 48 h. The procedure, abridged: (§1)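 Cells grown in DMEM with 10% FBS and passaged by trypsinization at 70-80% confluence. Seeding density was 8 × 10^4 cells/well for MKN45, HT-29 and MCF-7 and 5 × 10^4 cells/well for HepG2, then 24 h attachment at 37 °C. Compounds from 10 mM DMSO stock were diluted in medium and applied for 48 h at 37 °C, with 0.1% DMSO as negative control.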

The next assay has as its system MKN-45. Nature of the assay: Cytotoxicity against human MKN45 cells after 48 hrs by MTT assay. Conditions: MKN-45, 48 h. In outline: as §1
The next assay deals with HepG2. The assay is described as follows: Cytotoxicity against human HepG2 cells after 48 hrs by MTT assay. Conditions: HepG2, 48 h. In outline:
as §1

In a further assay the test system is MCF7. Nature of the assay: Cytotoxicity against human MCF7 cells after 48 hrs by MTT assay. Conditions: MCF7, 48 h. In outline: as §1
For orientation: Formazan colour is commonly taken as a measure of viable cells.

With `COc1cc(-c2nnc(SC)n2/N=C/c2ccccc2)cc(OC)c1OC`, the negative logarithm of the IC50 (pIC50) (commonly −log10 of the IC50, conventionally taken in molar units) is below 3.70 with HT-29, 4.55 with MKN-45, below 3.70 with HepG2 and below 3.70 in the assay on MCF7.

On to `COc1cc(-c2nnc(SCc3ccc(F)cc3)n2/N=C/c2ccccc2)cc(OC)c1OC`, for which the pIC50 in the assay with HT-29, with MKN-45, in the assay with HepG2 and in the assay on MCF7 was below 3.70 each time.

For `CCOC(=O)CSc1nnc(-c2cc(OC)c(OC)c(OC)c2)n1/N=C/c1ccc(OC)cc1OC`, the pIC50 in the assay with HT-29, with MKN-45, with HepG2 and with MCF7 was below 3.70 throughout.

As to `COc1ccc(/C=N/n2c(SCc3ccccc3Cl)nnc2-c2cc(OC)c(OC)c(OC)c2)c(OC)c1`, the negative logarithm of the IC50 (pIC50) in the assay with HT-29 was below 3.70; in the assay with MKN-45 it was below 3.70; in the assay on HepG2, below 3.70; with MCF7 it was 4.20.

For the compound `COc1cc(-c2nnc3n2NC(CC(=O)c2ccc(C)cc2)(c2ccccc2)S3)cc(OC)c1OC` (stereo not given), the pIC50 in the assay on HT-29 was 3.82; in the assay with MKN-45, 5.13; with HepG2 it was 6.24; with MCF7, below 3.70.

With `COc1ccc(/C=N/n2c(SCc3ccccc3)nnc2-c2cc(OC)c(OC)c(OC)c2)c(OC)c1`, the pIC50 in the assay on HT-29 is below 3.70; in the assay with MKN-45, 4.31; in the assay on HepG2, 4.22; in the assay with MCF7, 3.82.

With `COc1cccc2c1C(=O)c1c(O)c3c(c(O)c1C2=O)C[C@@](O)(C(=O)CO)C[C@@H]3O[C@H]1C[C@H](N)[C@H](O)[C@H](C)O1` [DOXORUBICIN], the results for the pIC50 in the assay with MKN-45 and in the assay on HepG2 were 6.77 and 5.25, respectively.

With `COc1cc(-c2nnc(SCc3ccccc3)n2/N=C/c2ccccc2)cc(OC)c1OC`, the negative logarithm of the IC50 (pIC50) with HT-29, in the assay with MKN-45, with HepG2 and in the assay with MCF7 was below 3.70 in each case.

With `COc1ccc(C2(CC(=O)c3ccc(C)cc3)Nn3c(nnc3-c3cc(OC)c(OC)c(OC)c3)S2)c(OC)c1` (stereo not given), the negative logarithm of the IC50 (pIC50) in the assay on HT-29 is 4.18; in the assay with MKN-45, 4.86; with HepG2 it was 5.50; in the assay with MCF7, 4.96.

For `CCOC(=O)CC1(c2ccccc2)Nn2c(nnc2-c2cc(OC)c(OC)c(OC)c2)S1` (stereo not given), the pIC50 with HT-29, with MKN-45, with HepG2 and in the assay with MCF7 was below 3.70 in each case.

Regarding `COc1ccc(/C=N/n2c(SC)nnc2-c2cc(OC)c(OC)c(OC)c2)c(OC)c1`, the pIC50 is 3.84 with HT-29, below 3.70 with MKN-45, below 3.70 in the assay with HepG2 and below 3.70 with MCF7.

Turning to `COc1ccc(/C=N/n2c(SCc3ccc(F)cc3)nnc2-c2cc(OC)c(OC)c(OC)c2)c(OC)c1`, the pIC50 in the assay with HT-29 is 3.90; with MKN-45 it was below 3.70; in the assay with HepG2, below 3.70; in the assay on MCF7 it was below 3.70.

In the case of `COc1cc(-c2nnc(SCc3ccccc3Cl)n2/N=C/c2ccccc2)cc(OC)c1OC`, the pIC50 was below 3.70 in the assay on HT-29, below 3.70 in the assay on MKN-45, 4.50 in the assay on HepG2 and below 3.70 in the assay with MCF7.
